The term IC50 denotes the concentration needed to halve the response being measured. Read a low IC50 as higher potency. In general, GI50 refers to the concentration that inhibits growth by half. Lower therefore signals more potent growth inhibition.

Experiment [1] has as its target Cyclin-dependent kinase 2 (Homo sapiens, UniProt P24941). In words: Inhibition of CDK2.
For a further experiment, the system named is EJ. In words: Cytotoxicity against EJ cells after 48 hrs. It counts as functional. As to conditions: Homo sapiens. An outline of the steps: (§1)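 Exponentially growing cells exposed to compound at various concentrations for 48 h, then cell numbers measured; concentration giving 50% growth inhibition determined; means of three experiments.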
Experiment [2] concerns the target Cyclin-dependent kinase 1 (Homo sapiens, UniProt P06493). Description: Inhibition of CDK1.
The next experiment has as its system HCT-116. In words: Cytotoxicity against HCT116 cells after 48 hrs. It is filed as functional. The note with it: Homo sapiens, HCT-116, 48 h. An outline of the steps: as §1
A further experiment relates to SW-620. Description: Cytotoxicity against SW620 cells after 48 hrs. As to conditions: Homo sapiens, SW-620, 48 h. It counts as functional. The method in brief: as §1
The subject of the next experiment is MDA-MB-468. Description: Cytotoxicity against MDA-MB-468 cells after 48 hrs. It is filed as functional. As to conditions: Homo sapiens, MDA-MB-468, 48 h. An outline of the steps:
as §1

Structures are written as SMILES.

Cyclin-dependent kinase 1, sequence (P06493 whole entry): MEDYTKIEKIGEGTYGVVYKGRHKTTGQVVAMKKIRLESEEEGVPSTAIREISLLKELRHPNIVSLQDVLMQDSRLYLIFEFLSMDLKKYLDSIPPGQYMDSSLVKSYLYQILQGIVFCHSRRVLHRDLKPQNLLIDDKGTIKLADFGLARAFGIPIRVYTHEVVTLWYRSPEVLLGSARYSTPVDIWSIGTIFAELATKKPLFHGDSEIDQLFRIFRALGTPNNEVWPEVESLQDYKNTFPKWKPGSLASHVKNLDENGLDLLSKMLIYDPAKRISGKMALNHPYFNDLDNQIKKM

Regarding `O=c1c(O)c(-c2ccc(O)c(O)c2)oc2ccccc12`, in experiment [1], the IC50 was found to be 4000 nM.
Same read-out and setting: the value for `O=c1cc(-c2ccc(O)c(O)c2)oc2c(O)c(O)ccc12` was over 500000 nM; that for `O=c1cc(-c2ccc(O)c(O)c2)oc2ccccc12` was over 500000 nM.
Still for that read-out and setting: the value for `CCN(CC)c1cc(C)cc2c(=O)c(O)c(-c3ccc(O)c(O)c3)oc12` was 1600 nM; that for `Cc1cc(N)c2oc(-c3ccc(O)c(O)c3)c(O)c(=O)c2c1` was 630 nM; that for `Cc1cc(N2C(=O)CNC2=O)c2oc(-c3ccc(O)c(O)c3)c(O)c(=O)c2c1` was 4000 nM.
`Cc1cc(N2C(=O)CN(C)C2=O)c2oc(-c3ccc(O)c(O)c3)c(O)c(=O)c2c1`: inhibition in experiment [1] was half-maximal at 56 nM (IC50). In the experiment with EJ, this compound came in with a GI50 of 1100 nM.
As to `Cc1cc(N2CCCS2(=O)=O)c2oc(-c3ccc(O)c(O)c3)c(O)c(=O)c2c1`, the GI50 in the experiment on EJ stood at 600 nM; in the experiment with HCT-116, 280 nM; in the experiment on SW-620 it was 900 nM; in the experiment on MDA-MB-468, 1000 nM. The same compound displayed an IC50 in experiment [2] of 130 nM.
`Cc1cc(N2CCCC2)c2oc(-c3ccc(O)c(O)c3)c(O)c(=O)c2c1` came in with an IC50 in experiment [1] of 3000 nM.
In experiment [1], `Cc1cc(N2CCCCC2)c2oc(-c3ccc(O)c(O)c3)c(O)c(=O)c2c1` returned a half-inhibitory concentration (IC50) of 2600 nM.
The same measure, in the same setting: as for `Cc1cc(N2CCN(C)CC2)c2oc(-c3ccc(O)c(O)c3)c(O)c(=O)c2c1`, the figure is 640 nM.
For `Cc1cc(N2C(=O)CCC2=O)c2oc(-c3ccc(O)c(O)c3)c(O)c(=O)c2c1`, in experiment [1], the IC50 stood at 1500 nM. In addition, it took 1200 nM to inhibit growth in the experiment with EJ by half (GI50).
As to `Cc1cc(N2CCCS2(=O)=O)c2oc(-c3ccc(O)cc3)c(O)c(=O)c2c1`, the GI50 is 270 nM in the experiment with EJ, 340 nM in the experiment with HCT-116, 570 nM in the experiment with SW-620 and 620 nM in the experiment with MDA-MB-468. Further, in experiment [2], the IC50 was determined as 450 nM.
In the case of `Cc1cc(N2CCCC2=O)c2oc(-c3ccc(O)c(O)c3)c(O)c(=O)c2c1`, in experiment [1], half-maximal inhibition (IC50) required 1600 nM.
On to `Cc1cc(N2C(=O)CCCC2=O)c2oc(-c3ccc(O)c(O)c3)c(O)c(=O)c2c1`, for which the IC50 in experiment [1] was determined as 4400 nM.
For `Cc1cc(N2CCCS2(=O)=O)c2oc(-c3ccc(O)c(C#N)c3)c(O)c(=O)c2c1`, the IC50 in experiment [2] was 160 nM.
For the compound `Cc1cc(N2CCCS2(=O)=O)c2oc(-c3ccc(O)c(C(F)(F)F)c3)c(O)c(=O)c2c1`, the IC50 in experiment [1] is 1700 nM; in experiment [2], 63 nM. The results for the GI50 in the experiment with EJ and in the experiment on HCT-116 were 1300 nM and 910 nM, respectively.
As for `Cc1cc(N2CCCS2(=O)=O)c2oc(-c3ccc(O)c(Cl)c3)c(O)c(=O)c2c1`, the IC50 in experiment [1] is 190 nM; in experiment [2], 33 nM. The GI50 in the experiment on EJ was 65 nM; in the experiment with HCT-116, 37 nM; in the experiment on SW-620, 64 nM; with MDA-MB-468, 180 nM.
Regarding `Cc1cc(N2CCCS2(=O)=O)c2oc(-c3ccc(O)c(Br)c3)c(O)c(=O)c2c1`, the GI50 with EJ turned out to be 64 nM; with HCT-116, 17 nM; in the experiment on SW-620 it was 52 nM; in the experiment on MDA-MB-468 it was 230 nM. The compound also yielded an IC50 in experiment [2] of 19 nM.
On to `O=c1c(O)c(-c2ccc(O)c(O)c2)oc2cc(O)ccc12` [FISETIN], for which, in experiment [1], it took 5000 nM to reach half-maximal inhibition (IC50).
`O=c1cc(-c2ccc(O)c(O)c2)oc2cc(O)cc(O)c12` [LUTEOLIN]: the IC50 in experiment [1] was 20000 nM.
The same measure, in the same setting: the value for `O=c1c(O)c(-c2ccc(O)c(O)c2)oc2cc(O)cc(O)c12` [QUERCETIN] was 40000 nM.
